Measurements from PubChem BioAssay AID588750 (Vanderbilt Specialized Chemistry Center, 2011).
Active and inactive are the calls of the source.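 The calls were made as follows: active = compounds with a dose-dependent response, reported with half-maximal potency and percent of the acetylcholine maximum; inactive = the rest.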

The compounds below were run against Muscarinic acetylcholine receptor M3 (Rattus norvegicus) (UniProt P08483) (assay: rat M3 receptor positive allosteric modulation, dose response, selectivity assay for M4 PAM project, CHO cells, Fluo-4 calcium mobilization (AID 588750)). Details: CHO rat M3, Fluo-4 calcium mobilization; series mostly up to 30 µM; percent of ACh max: at the top concentration.
Outline: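 system = CHO cells stably expressing cloned rat M3 muscarinic receptor | reagent = acetylcholine at EC20, followed by acetylcholine at EC80 | timing = compound pre-incubation 144 s before ACh EC20, read at 37 °C | signal = kinetic calcium fluorescence with Fluo-4 AM dye loaded at 2.3 µM | control set = maximal acetylcholine response at 1 mM for normalization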

Percent of ACh max, inactive:
Cc1nc2sc(C(=O)NCc3ccccc3)c(N)c2c(C)c1Cl 14.2 [at 37.4 µM], Cc1nc2sc(C(=O)NCc3cccnc3)c(N)c2c(C)c1Cl 13.5 [at 45.3 µM], Cc1nc2sc(C(=O)NCc3cccc(F)c3F)c(N)c2c(C)c1Cl 15.9, Cc1nc2sc(C(=O)NCc3ccc4c(c3)OCO4)c(N)c2c(C)c1Cl 14.8 [at 36.8 µM], Cc1nc2sc(C(=O)NCc3nccs3)c(N)c2c(C)c1Cl 20.6, Cc1nc2sc(C(=O)NCc3ccncc3)c(N)c2c(C)c1Cl 16.7 [at 45.3 µM], Cc1nc2sc(C(=O)NCc3ccncn3)c(N)c2c(C)c1Cl 17.7, Cc1nc2sc(C(=O)NCCc3ccncc3)c(N)c2c(C)c1Cl 19.2, Cc1nc2sc(C(=O)NC3CC3)c(N)c2c(C)c1Cl 19.5
